Measurements from different studies.
Protocols differ between the studies behind these lines.
Target: D(2) dopamine receptor (DRD2, Homo sapiens, UniProt P14416)
Tested at: 10 µM

SMILES	assay	inhibition
O=c1oc2cc(OCC(O)CN3CCN(c4ccc(F)cc4)CC3)ccc2c2c1CCC2 (centres unmarked)	enzyme activity, inhibitor	40.8%
Cc1ccc(-c2cnc([C@@]3(O)CC[C@H](C(=O)O)C(C)(C)C3)s2)cc1Nc1cccc(C(F)(F)F)n1	ligand displacement	-5.34%
Cc1ccccc1N1CCN(CC(O)COc2ccc(C(=O)c3ccccc3)cc2)CC1 (centres unmarked)	enzyme activity, inhibitor	49.2%
Cc1c(C(=O)O)cc(-c2ccc(C3CCNCC3)cc2)c2ccc(-c3ccc(C(F)(F)F)cc3)cc12	cell-free assay	-14.4%
CCCNc1nc2ccccc2n1Cc1ccc(Cl)cc1	ligand displacement	1.09%
Cc1ccccc1N1CCN(CCCCN2C(=O)C3CCCN3C2=O)CC1 (centres unmarked)	enzyme activity, inhibitor	42.3%
COc1cccc(OC[C@@H]2CN(CC(=O)N3CCc4ccccc43)CCO2)c1	ligand displacement, radioligand	9.5%
O=C(c1ccc(F)cc1)N1CC(COc2ccc(Br)cc2)(C(=O)O)C1	cell-free assay	-29.4%
COc1cc(C(C)=O)ccc1OCC(O)CN1CCN(c2cc(Cl)ccc2C)CC1 (centres unmarked)	enzyme activity, inhibitor	33%
Cc1ncccc1OC[C@H]1CN(CCN2CCc3ccccc32)CCO1	ligand displacement, radioligand	26.5%
O=C1NC(c2ccccn2)Sc2ccccc21 (centres unmarked)	ligand displacement	-3.91%
COc1ccc(CCN2C(=O)CC(N3CCN(c4ccc(Cl)cc4)CC3)C2=O)cc1OC (centres unmarked)	enzyme activity, inhibitor	11.9%
O=C1c2ccccc2CCCN1CCCCN1CCN(c2ccccn2)CC1	ligand displacement, radioligand	93%
CN(C)CC#Cc1ccc(OCCCc2sc(N3CCc4cccc(C(=O)Nc5nc6ccccc6s5)c4C3)nc2C(=O)O)c(F)c1	ligand displacement	31.5%
Clc1cccc(OC[C@H]2CN(CCN3CCc4ccccc43)CCO2)c1	ligand displacement, radioligand	63.1%
C[C@H](NC(=O)Nc1cc2[nH]ncc2c(CO)n1)c1ccccn1	cell-free assay	17.7%
O=C(CN1CCO[C@H](COc2cccc(Cl)c2)C1)N1CCc2ccccc21	ligand displacement, radioligand	15.1%
O=C1C2CCCN2C(=O)N1CCCCN1CCN(c2ccccc2)CC1 (centres unmarked)	enzyme activity, inhibitor	48.3%
c1ccc(OC[C@@H]2CN(CCN3CCc4ccccc43)CCO2)cc1	ligand displacement, radioligand	92.8%
CCN(CC)c1ccc(C2Nc3ccc(C(=O)c4ccccc4)cc3NC3=C2C(=O)CC(C)(C)C3)cc1 (centres unmarked)	ligand displacement, radioligand	99%
